Data on 8 compounds can be found in ChEMBL document CHEMBL1152304, “Alteration of the bis-tetrahydrofuran core stereochemistries in asimicin can affect the cytotoxicity” (J Med Chem, 2008).

Where only a bound is given, the exact number is not on record here.

For assay [1], the system named is L1210. The assay can be described thus: Cytotoxicity against mouse L1210 cells at 60 ug by disk diffusion assay. It is filed as functional. In outline: (§1)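 15 µL of sample dried overnight on 6.5 mm filter disk. Disk placed near edge of 60 mm dish of cells plated in soft agar, incubated 7-10 days. Zone of inhibition measured from disk edge to start of normal-sized colony formation, disk diameter taken as 200 units. Overly toxic samples diluted 1:4 or 1:10 and retested.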

For assay [2], the system named is L1210. The assay can be described thus: Cytotoxicity against mouse L1210 cells at 15 ug by disk diffusion assay. It is filed as functional. In outline: as §1
(In general: Agar diffusion results depend on both activity and mobility in agar.)

Assay [3] has as its system L1210. Nature of the assay: Cytotoxicity against mouse L1210 cells at 3.75 ug by disk diffusion assay. Format: functional. In outline:
as §1

Assay [4] deals with L1210. The assay can be described thus: Cytotoxicity against mouse L1210 cells at 0.94 ug by disk diffusion assay. Format: functional. The gist of the method: as §1
Assay [5] concerns MC-38. Nature of the assay: Cytotoxicity against mouse Colon 38 cells at 15 ug by disk diffusion assay. It is filed as functional. In outline: as §1
Assay [6] deals with MC-38. The assay can be described thus: Cytotoxicity against mouse Colon 38 cells at 3.75 ug by disk diffusion assay. Format: functional. In outline: as §1
For assay [7], the system named is MC-38. Nature of the assay: Cytotoxicity against mouse Colon 38 cells at 0.94 ug by disk diffusion assay. Format: functional. The gist of the method: as §1
Assay [8] deals with HCT-116. The assay can be described thus: Cytotoxicity against human HCT116 cells at 15 ug by disk diffusion assay. Format: functional. The gist of the method: as §1
A short description of assay [9]: Cytotoxicity against human H125M cells at 15 ug by disk diffusion assay. It is filed as functional. In outline:
as §1

A further assay has as its system CCRF-CEM. The assay can be described thus: Cytotoxicity against human CEM cells at 15 ug by disk diffusion assay. Format: functional. In outline: as §1
Assay [10] can be described thus: Cytotoxicity against human CFU-GM cells at 60 ug by disk diffusion assay. It is filed as functional. In outline: as §1
A short description of assay [11]: Cytotoxicity against human CFU-GM cells at 15 ug by disk diffusion assay. It is filed as functional. In outline:
as §1

A short description of assay [12]: Cytotoxicity against human CFU-GM cells at 3.75 ug by disk diffusion assay. Format: functional. The gist of the method: as §1
The nature of assay [13]: Cytotoxicity against human CFU-GM cells at 0.94 ug by disk diffusion assay. It is filed as functional. The gist of the method: as §1
Assay [14] relates to MC-38. The assay can be described thus: Cytotoxicity against mouse Colon 38 cells at 60 ug by disk diffusion assay. It is filed as functional. In outline:
as §1

Assay [15] is described as follows: Inhibition of bovine heart mitochondrial complex1 activity. Details: species or system Bos taurus. In outline: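 Bovine heart submitochondrial particles, 15 µg/mL, in 0.25 M sucrose, 1 mM MgCl2, 50 mM phosphate pH 7.5. Inhibitor added at various concentrations and equilibrated 5 min. Reaction started with 150 µM NADH and followed spectrophotometrically at 340 nm. IC50 derived.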

Assay [16] has as its system HCT-116. Nature of the assay: Cytotoxicity against human HCT116 cells. Format: functional, cell-based.
Assay [17] in a line: Cytotoxicity against human H125M cells at 60 ug by disk diffusion assay. It is filed as functional. The gist of the method: as §1

One may read the IC50 as the concentration that gives 50% inhibition. Regarding `CCCCCCCCCC[C@@H](O)[C@H]1CC[C@@H]([C@@H]2CC[C@H]([C@H](O)CCCCCCCCCC[C@@H](O)CC3=C[C@H](C)OC3=O)O2)O1`, the “inhibition zone (IZ)” value in the assay with L1210 [1] amounted to 450 Zone units; in the assay on L1210 [2], 100 Zone units; with L1210 [3] it was 150 Zone units; in the assay with L1210 [4], 150 Zone units; in the assay with MC-38 [5], 800 Zone units; in the assay on MC-38 [6], 750 Zone units. Further, the “inhibition zone (IZ)” value with MC-38 [7] was 550 Zone units; in the assay with HCT-116 [8] it was 500 Zone units; in assay [9] it was 350 Zone units; in the assay on CCRF-CEM it was 0 Zone units; in assay [10], 650 Zone units; in assay [11], 300 Zone units. The “inhibition zone (IZ)” value in assay [12] worked out at 500 Zone units; in assay [13] it was 450 Zone units; in the assay with MC-38 [14] it was 800 Zone units. Besides, the concentration for half-maximal inhibition (IC50) in assay [15] amounted to 7.5 nM; in the assay on HCT-116 [16], 18 nM.

With `CCCCCCC[C@H](O)CC[C@H](O)[C@H]1CC[C@H]([C@H]2CC[C@H]([C@@H](O)CCCCCCCCCC[C@@H](O)CC3=C[C@H](C)OC3=O)O2)O1`, the “inhibition zone (IZ)” value is given as 600 Zone units with L1210 [1]; 300 Zone units with L1210 [2]; 400 Zone units with L1210 [3]; 100 Zone units in the assay with L1210 [4]; 900 Zone units in the assay on MC-38 [5]; 850 Zone units in the assay on MC-38 [6]. Besides, the “inhibition zone (IZ)” value with MC-38 [7] is 750 Zone units; in the assay with HCT-116 [8], 600 Zone units; in assay [9], 550 Zone units; in the assay with CCRF-CEM it was 150 Zone units; in [10], 750 Zone units; in [11] it was 300 Zone units. In addition, the “inhibition zone (IZ)” value in [12] is listed as 450 Zone units; in assay [13], 450 Zone units; with MC-38 [14], >1000 Zone units.

In the case of `CCCCCCCCCC[C@H](O)[C@H]1CC[C@@H]([C@@H]2CC[C@H]([C@@H](O)CCCCCCCCCC[C@@H](O)CC3=C[C@H](C)OC3=O)O2)O1`, the “inhibition zone (IZ)” value in the assay on L1210 [1] is on record as 650 Zone units; in the assay with L1210 [2], 200 Zone units; with L1210 [3] it was 250 Zone units; with L1210 [4], 100 Zone units; in the assay on MC-38 [5] it was 900 Zone units; with MC-38 [6], 800 Zone units. In addition, the “inhibition zone (IZ)” value is listed as 700 Zone units in the assay on MC-38 [7]; 550 Zone units in the assay on HCT-116 [8]; 400 Zone units in [9]; 0 Zone units in the assay on CCRF-CEM; 700 Zone units in assay [10]; 250 Zone units in assay [11]. Also, the “inhibition zone (IZ)” value in [12] is on record as 600 Zone units; in assay [13], 550 Zone units; with MC-38 [14] it was 800 Zone units. Further, the IC50 in assay [15] is 5 nM; in the assay on HCT-116 [16], 0.69 nM.

Turning to `CCCCCCC[C@H](O)CC[C@H](O)[C@H]1CC[C@H]([C@H]2CC[C@H]([C@H](O)CCCCCCCCCC[C@@H](O)CC3=C[C@H](C)OC3=O)O2)O1`, the “inhibition zone (IZ)” value in the assay with L1210 [1] worked out at 700 Zone units; in the assay with L1210 [2], 250 Zone units; with L1210 [3], 350 Zone units; in the assay with L1210 [4] it was 150 Zone units; with MC-38 [5] it was 950 Zone units; with MC-38 [6], 750 Zone units. Also, the “inhibition zone (IZ)” value is 600 Zone units in the assay with MC-38 [7]; 600 Zone units with HCT-116 [8]; 100 Zone units in [9]; 0 Zone units in the assay with CCRF-CEM; 700 Zone units in assay [10]; 400 Zone units in [11]. For the same compound, the “inhibition zone (IZ)” value is 550 Zone units in [12], 500 Zone units in [13] and 900 Zone units in the assay with MC-38 [14].

On to `CCCCCCCCCC[C@H](O)[C@H]1CC[C@H]([C@H]2CC[C@H]([C@@H](O)CCCCCCCCCC[C@@H](O)CC3=C[C@H](C)OC3=O)O2)O1`, for which the “inhibition zone (IZ)” value in the assay with L1210 [1] is 800 Zone units; in the assay on L1210 [2], 150 Zone units; in the assay on L1210 [3], 400 Zone units; in the assay with L1210 [4] it was 100 Zone units; with MC-38 [5] it was 800 Zone units; in the assay with MC-38 [6], 800 Zone units. Also, the “inhibition zone (IZ)” value with MC-38 [7] was 700 Zone units; with HCT-116 [8] it was 600 Zone units; in assay [9] it was 450 Zone units; in the assay on CCRF-CEM, 150 Zone units; in the assay with MC-38 [14] it was 800 Zone units. The results for the IC50 (in assay [15]; in the assay with HCT-116 [16]) were 9 nM and 0.45 nM, respectively.

As for `CCCCCCCCCC[C@@H](O)[C@@H]1CC[C@@H]([C@@H]2CC[C@@H]([C@H](O)CCCCCCCCCC(O)CC3=CC(C)OC3=O)O2)O1` (stereo partly specified) [BULLATACIN], the “inhibition zone (IZ)” value with L1210 [1] stood at 550 Zone units; with L1210 [2] it was 200 Zone units; with L1210 [3], 250 Zone units; in the assay on L1210 [4], 150 Zone units; in the assay on MC-38 [5] it was 850 Zone units; with MC-38 [6], 800 Zone units. The “inhibition zone (IZ)” value was found to be 650 Zone units in the assay on MC-38 [7]; 650 Zone units in the assay with HCT-116 [8]; 400 Zone units in assay [17]; 100 Zone units with CCRF-CEM; 700 Zone units in assay [10]; 550 Zone units in [11]. Moreover, the “inhibition zone (IZ)” value in assay [12] turned out to be 450 Zone units; in assay [13], 450 Zone units; with MC-38 [14], 1000 Zone units. In addition, the IC50 in assay [15] turned out to be 2.5 nM; in the assay on HCT-116 [16], 1.4 nM.

In the case of `CCCCCCCCCC[C@@H](O)[C@H]1CC[C@@H]([C@H]2CC[C@H]([C@H](O)CCC[C@H](O)CCCCCCCC3=C[C@H](C)OC3=O)O2)O1` [TRILOBIN], the “inhibition zone (IZ)” value amounted to 850 Zone units in the assay on L1210 [1]; 200 Zone units in the assay with L1210 [2]; 200 Zone units in the assay on L1210 [3]; 100 Zone units in the assay on L1210 [4]; 800 Zone units in the assay on MC-38 [5]; 800 Zone units in the assay with MC-38 [6]. Moreover, the “inhibition zone (IZ)” value with MC-38 [7] is 600 Zone units; in the assay with HCT-116 [8], 450 Zone units; in [9], 350 Zone units; with CCRF-CEM it was 100 Zone units; in assay [10], 550 Zone units; in [11], 350 Zone units. Moreover, the “inhibition zone (IZ)” value amounted to 500 Zone units in [12], 400 Zone units in assay [13] and 950 Zone units with MC-38 [14].

With `CCCCCCCCCC[C@H](O)[C@H]1CC[C@@H]([C@@H]2CC[C@H]([C@H](O)CCCCCCCCCC[C@@H](O)CC3=C[C@H](C)OC3=O)O2)O1` [rolliniastatin-1], the “inhibition zone (IZ)” value in the assay with L1210 [1] was 600 Zone units; with L1210 [2] it was 200 Zone units; in the assay on L1210 [3], 250 Zone units; in the assay with L1210 [4], 100 Zone units; in the assay with MC-38 [5] it was 1000 Zone units; with MC-38 [6], 800 Zone units. The “inhibition zone (IZ)” value with MC-38 [7] is listed as 700 Zone units; with HCT-116 [8] it was 600 Zone units; in assay [9], 600 Zone units; in the assay with CCRF-CEM, 0 Zone units; in [10] it was 750 Zone units; in assay [11], 350 Zone units. In addition, the figures for the “inhibition zone (IZ)” value (in assay [12]; in assay [13]; with MC-38 [14]) were 400 Zone units, 400 Zone units and 900 Zone units, respectively. Moreover, the IC50 is 3 nM in assay [15] and 0.22 nM with HCT-116 [16].
